ChEMBL document CHEMBL2401700, “Discovery of TD-8954, a clinical stage 5-HT(4) receptor agonist with gastrointestinal prokinetic properties” (Bioorg Med Chem Lett, 2013)
pEC50, pKi: −log10 of the molar value.

Key:
[1] = molecular target: T1, 5-hydroxytryptamine receptor 4 (Homo sapiens, UniProt Q13639); assay: Agonist activity at human recombinant 5HT4 receptor assessed as cAMP accumulation relative to 5-HT; format: functional
Procedure, shortened: (§1)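 cAMP accumulation in cells expressing human recombinant 5-HT4 receptor, reported as pEC50 with intrinsic activity as % of the maximum response achieved by 5-HT.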

[2] = molecular target: T2, 5-hydroxytryptamine receptor 3A (Homo sapiens, UniProt P46098); assay: Binding affinity to human recombinant 5HT3 receptor
T2 sequence (P46098 whole entry): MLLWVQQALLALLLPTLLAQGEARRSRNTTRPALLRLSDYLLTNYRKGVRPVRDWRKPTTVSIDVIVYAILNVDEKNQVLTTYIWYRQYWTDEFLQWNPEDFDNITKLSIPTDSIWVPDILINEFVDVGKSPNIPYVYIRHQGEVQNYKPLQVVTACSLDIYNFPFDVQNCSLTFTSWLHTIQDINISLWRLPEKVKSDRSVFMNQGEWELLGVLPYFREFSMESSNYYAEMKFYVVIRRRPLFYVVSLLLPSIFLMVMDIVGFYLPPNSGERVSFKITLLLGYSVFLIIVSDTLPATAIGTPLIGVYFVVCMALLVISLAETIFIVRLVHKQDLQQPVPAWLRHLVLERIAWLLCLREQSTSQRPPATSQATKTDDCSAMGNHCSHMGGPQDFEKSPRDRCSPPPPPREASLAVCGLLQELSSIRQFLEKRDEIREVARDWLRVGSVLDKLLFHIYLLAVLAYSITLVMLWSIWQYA

[3] = molecular target: T1, 5-hydroxytryptamine receptor 4; assay: Binding affinity to human recombinant 5HT4 receptor
[4] = Permeability across human Caco2 cells; format: ADME, cell-based; conditions: Caco-2, read-out: Kp
[5] = Half life in rat liver micrososmes; format: ADME, Microsome; conditions: liver microsomes
[6] = molecular target: T1, 5-hydroxytryptamine receptor 4; assay: Agonist activity at human recombinant 5HT4 receptor assessed as cAMP accumulation; format: functional; procedure, shortened: as §1
hERG (KCNH2) = hERG (KCNH2) (Homo sapiens, UniProt Q12809); assay: Inhibition of human ERG channel at 3 uM
Rattus norvegicus = assay: Agonist activity at 5HT4 receptor in ID dosed rat assessed as dose required to cause esophageal relaxation of 0.1 mm; format: functional
Procedure, shortened: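 Anesthetized rats dosed intraduodenally over about 0.01–10 mg/kg. Esophageal relaxation was tracked by digital sonomicrometry as the change in inter-crystal distance (mm), n = 4–6. An ED50 was derived from the dose–response, and the dose giving a 0.1 mm relaxation response was calculated.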

[7] = molecular target: T3, 5-hydroxytryptamine receptor 1A (Homo sapiens, UniProt P08908); assay: Binding affinity to human serotonin 5-HT1A receptor
T3 sequence (P08908 whole entry): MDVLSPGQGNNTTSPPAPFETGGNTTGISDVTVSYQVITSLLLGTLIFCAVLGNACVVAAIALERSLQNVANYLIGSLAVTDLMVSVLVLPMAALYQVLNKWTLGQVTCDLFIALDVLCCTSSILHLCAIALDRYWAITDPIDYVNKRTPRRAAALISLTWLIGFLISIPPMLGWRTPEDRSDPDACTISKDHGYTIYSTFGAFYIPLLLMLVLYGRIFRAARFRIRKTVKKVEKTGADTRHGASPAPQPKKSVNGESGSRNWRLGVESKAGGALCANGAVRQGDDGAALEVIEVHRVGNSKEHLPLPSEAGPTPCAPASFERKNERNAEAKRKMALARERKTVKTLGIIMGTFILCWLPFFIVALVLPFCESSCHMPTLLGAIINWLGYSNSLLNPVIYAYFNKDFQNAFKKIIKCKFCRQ

[8] = molecular target: T4, 5-hydroxytryptamine receptor 7 (Homo sapiens, UniProt P34969); assay: Binding affinity to human serotonin 5-HT7 receptor
[9] = molecular target: T2, 5-hydroxytryptamine receptor 3A; assay: Binding affinity to serotonin 5-HT3 receptor (unknown origin)
[10] = molecular target: T5, 5-hydroxytryptamine receptor 2C (Homo sapiens, UniProt P28335); assay: Binding affinity to serotonin 5-HT2C receptor (unknown origin)
T5 sequence (P28335 whole entry): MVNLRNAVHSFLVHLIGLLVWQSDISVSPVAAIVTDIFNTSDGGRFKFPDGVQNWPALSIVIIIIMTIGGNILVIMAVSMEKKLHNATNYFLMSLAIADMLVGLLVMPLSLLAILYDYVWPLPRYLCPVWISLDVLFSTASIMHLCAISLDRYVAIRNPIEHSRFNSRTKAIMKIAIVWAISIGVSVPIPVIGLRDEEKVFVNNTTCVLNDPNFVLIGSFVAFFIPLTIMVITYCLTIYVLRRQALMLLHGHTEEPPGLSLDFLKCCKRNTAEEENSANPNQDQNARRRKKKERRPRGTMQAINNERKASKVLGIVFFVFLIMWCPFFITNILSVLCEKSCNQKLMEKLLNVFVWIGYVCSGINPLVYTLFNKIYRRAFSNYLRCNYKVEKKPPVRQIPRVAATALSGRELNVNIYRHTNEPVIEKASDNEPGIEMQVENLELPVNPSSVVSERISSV

[11] = molecular target: 5-hydroxytryptamine receptor 2A (Homo sapiens, UniProt P28223); assay: Binding affinity to serotonin 5-HT2A receptor (unknown origin)
[12] = molecular target: 5-hydroxytryptamine receptor 2B (Homo sapiens, UniProt P41595); assay: Binding affinity to serotonin 5-HT2B receptor (unknown origin)
[13] = Cardiotoxicity in dog coronary artery assessed as coronary artery constriction; format: toxicity, tissue-based, Canis lupus familiaris
[14] = molecular target: T4, 5-hydroxytryptamine receptor 7; assay: Binding affinity to serotonin 5-HT7 receptor (unknown origin)
[15] = molecular target: 5-hydroxytryptamine receptor 1D (Homo sapiens, UniProt P28221); assay: Binding affinity to serotonin 5-HT1D receptor (unknown origin)
Chain of 5-hydroxytryptamine receptor 1D (P28221 whole entry): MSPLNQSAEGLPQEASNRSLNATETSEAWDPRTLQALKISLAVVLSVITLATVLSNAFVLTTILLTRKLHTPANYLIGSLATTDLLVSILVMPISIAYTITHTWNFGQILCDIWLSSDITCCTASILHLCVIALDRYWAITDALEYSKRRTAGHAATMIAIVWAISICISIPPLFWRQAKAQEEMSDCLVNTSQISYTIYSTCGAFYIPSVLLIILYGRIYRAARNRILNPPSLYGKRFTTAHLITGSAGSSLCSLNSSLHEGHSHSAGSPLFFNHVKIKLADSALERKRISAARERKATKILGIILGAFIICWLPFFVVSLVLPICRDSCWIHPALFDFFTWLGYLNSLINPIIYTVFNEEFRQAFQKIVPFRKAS

T1 sequence (Q13639 whole entry): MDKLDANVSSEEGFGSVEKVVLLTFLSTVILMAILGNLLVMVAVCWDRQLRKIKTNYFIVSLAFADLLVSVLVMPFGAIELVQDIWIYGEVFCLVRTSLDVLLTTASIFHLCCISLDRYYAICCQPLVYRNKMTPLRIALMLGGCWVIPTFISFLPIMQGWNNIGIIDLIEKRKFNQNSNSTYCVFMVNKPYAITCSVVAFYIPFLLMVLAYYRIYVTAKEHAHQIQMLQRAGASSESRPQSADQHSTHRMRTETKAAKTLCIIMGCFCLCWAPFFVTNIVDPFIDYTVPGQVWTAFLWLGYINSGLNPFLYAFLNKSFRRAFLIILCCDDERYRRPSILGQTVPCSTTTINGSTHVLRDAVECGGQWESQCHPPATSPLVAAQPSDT
Chain of hERG (KCNH2) (Q12809 whole entry): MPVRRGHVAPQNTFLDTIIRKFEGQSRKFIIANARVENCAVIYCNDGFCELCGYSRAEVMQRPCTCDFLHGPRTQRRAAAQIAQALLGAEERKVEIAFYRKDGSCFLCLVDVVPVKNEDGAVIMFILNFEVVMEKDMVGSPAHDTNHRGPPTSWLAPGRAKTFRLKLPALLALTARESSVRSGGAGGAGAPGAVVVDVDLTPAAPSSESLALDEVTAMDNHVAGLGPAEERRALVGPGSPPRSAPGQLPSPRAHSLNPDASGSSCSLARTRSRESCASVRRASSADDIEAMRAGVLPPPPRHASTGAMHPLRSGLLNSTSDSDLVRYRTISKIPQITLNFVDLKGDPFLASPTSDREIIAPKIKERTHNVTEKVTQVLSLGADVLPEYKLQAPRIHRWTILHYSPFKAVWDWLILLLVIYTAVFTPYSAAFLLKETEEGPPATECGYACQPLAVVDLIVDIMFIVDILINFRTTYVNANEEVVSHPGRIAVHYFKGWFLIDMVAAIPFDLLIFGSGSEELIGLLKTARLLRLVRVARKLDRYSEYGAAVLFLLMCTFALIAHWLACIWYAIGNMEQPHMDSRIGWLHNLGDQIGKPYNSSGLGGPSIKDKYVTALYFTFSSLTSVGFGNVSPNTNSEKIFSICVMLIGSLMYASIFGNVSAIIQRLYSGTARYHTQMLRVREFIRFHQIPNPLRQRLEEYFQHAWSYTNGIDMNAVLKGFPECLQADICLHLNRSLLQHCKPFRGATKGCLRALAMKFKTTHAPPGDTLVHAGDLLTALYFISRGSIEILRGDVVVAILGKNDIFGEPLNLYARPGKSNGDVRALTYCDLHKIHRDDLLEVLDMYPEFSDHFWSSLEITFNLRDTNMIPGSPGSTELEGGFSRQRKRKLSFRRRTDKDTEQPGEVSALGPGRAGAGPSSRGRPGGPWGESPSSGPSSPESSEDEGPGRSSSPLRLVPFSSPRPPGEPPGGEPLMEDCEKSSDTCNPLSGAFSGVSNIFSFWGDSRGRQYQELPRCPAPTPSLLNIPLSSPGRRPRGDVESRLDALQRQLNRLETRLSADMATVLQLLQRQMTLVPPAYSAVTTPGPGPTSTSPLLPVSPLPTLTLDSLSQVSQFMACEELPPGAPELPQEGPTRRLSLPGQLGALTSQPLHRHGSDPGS
T4 sequence (P34969 whole entry): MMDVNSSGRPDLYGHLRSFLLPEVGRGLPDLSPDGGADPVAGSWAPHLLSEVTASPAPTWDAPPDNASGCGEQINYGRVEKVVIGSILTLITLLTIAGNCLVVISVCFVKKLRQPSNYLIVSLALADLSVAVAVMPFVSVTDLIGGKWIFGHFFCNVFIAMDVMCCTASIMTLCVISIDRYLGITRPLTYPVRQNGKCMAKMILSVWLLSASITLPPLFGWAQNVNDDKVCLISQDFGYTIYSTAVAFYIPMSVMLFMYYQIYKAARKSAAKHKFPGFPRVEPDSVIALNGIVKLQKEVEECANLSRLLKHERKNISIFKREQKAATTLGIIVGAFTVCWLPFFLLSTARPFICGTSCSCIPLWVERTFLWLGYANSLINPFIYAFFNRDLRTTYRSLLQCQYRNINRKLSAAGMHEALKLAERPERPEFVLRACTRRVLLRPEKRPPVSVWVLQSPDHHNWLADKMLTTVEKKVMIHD
Chain of 5-hydroxytryptamine receptor 2A (P28223 whole entry): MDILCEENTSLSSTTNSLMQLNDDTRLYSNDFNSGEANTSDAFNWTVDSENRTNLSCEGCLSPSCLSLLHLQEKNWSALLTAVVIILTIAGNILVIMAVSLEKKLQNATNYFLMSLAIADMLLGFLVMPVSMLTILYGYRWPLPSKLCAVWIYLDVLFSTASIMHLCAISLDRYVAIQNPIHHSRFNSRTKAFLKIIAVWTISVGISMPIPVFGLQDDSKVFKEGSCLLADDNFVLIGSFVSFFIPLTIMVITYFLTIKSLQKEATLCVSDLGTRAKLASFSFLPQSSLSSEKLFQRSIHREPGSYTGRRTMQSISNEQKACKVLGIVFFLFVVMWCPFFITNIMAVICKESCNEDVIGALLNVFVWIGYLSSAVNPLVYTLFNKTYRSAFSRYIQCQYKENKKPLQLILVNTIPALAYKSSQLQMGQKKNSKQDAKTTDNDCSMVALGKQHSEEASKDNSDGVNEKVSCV
Chain of 5-hydroxytryptamine receptor 2B (P41595 whole entry): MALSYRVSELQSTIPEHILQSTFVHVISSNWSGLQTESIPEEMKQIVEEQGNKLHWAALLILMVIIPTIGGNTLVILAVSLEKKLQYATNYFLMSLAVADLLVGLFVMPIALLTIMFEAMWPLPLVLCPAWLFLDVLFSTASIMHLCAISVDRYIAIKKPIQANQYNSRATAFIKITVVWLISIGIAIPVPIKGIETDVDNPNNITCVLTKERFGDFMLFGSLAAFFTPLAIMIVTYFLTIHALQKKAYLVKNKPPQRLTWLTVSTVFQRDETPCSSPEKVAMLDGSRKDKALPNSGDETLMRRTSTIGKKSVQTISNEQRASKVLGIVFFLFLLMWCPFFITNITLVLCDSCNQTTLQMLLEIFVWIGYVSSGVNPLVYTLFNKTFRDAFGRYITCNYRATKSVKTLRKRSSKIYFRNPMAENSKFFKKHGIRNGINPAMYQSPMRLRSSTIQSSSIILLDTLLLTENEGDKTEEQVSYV

SMILES	Intrinsic activity [1] [%]	pKi [2]	pKi [3]	Papp [4] [×10⁻⁶ cm/s]	half-life [5] [min]	pEC50 [6]	also measured
CS(=O)(=O)N1CCN(CC(O)CN2CCC(CNC(=O)c3cccc4[nH]c(C5CC5)nc34)CC2)CC1 (stereo not given)	64	4.30	9.30	2.1	> 90	9.20	
COC(=O)N1CCN(CCN2CCC(CNC(=O)c3cccc4[nH]c(C(C)C)nc34)CC2)CC1	72	4.10	8.80	9	> 90	8.80	
CCc1nc2c(C(=O)NCC3CCN(CC(O)CN4CCN(S(C)(=O)=O)CC4)CC3)cccc2[nH]1 (stereo not given)	22	4.10	9.30			9.00	
CC(C)c1nc2c(C(=O)NCC3CCN(CC(O)CN(C)S(C)(=O)=O)CC3)cccc2[nH]1 (stereo not given)	83						
CS(=O)(=O)N1CCN(CC(O)CN2[C@@H]3CC[C@H]2C[C@@H](NC(=O)c2cccc4nc[nH]c24)C3)CC1 (stereo not given in full)		4.70	6.50			6.60	
CS(=O)(=O)N1CCN(CC(O)CN2CCC(CNC(=O)c3cccc4nc[nH]c34)CC2)CC1 (stereo not given)		4.30	8.20			8.00	
CC(F)(F)c1nc2cccc(C(=O)NCC3CCN(CC(O)CN4CCN(S(C)(=O)=O)CC4)CC3)c2[nH]1 (stereo not given)		5.10	8.70			9.10	
CC(C)c1nc2cccc(C(=O)NCC3CCN(CC(O)CN(C)S(C)(=O)=O)CC3)c2[nH]1 (stereo not given)		4.10	8.90	1	> 90	9.40	
CC(C)(C)c1nc2cccc(C(=O)NCC3CCN(CC(O)CN4CCN(S(C)(=O)=O)CC4)CC3)c2[nH]1 (stereo not given)		4.40	7.90	0.5	> 90	8.50	
CS(=O)(=O)N1CCN(CC(O)CN2[C@@H]3CC[C@H]2C[C@@H](NC(=O)c2cccc4[nH]cnc24)C3)CC1 (stereo not given in full)	54						
CCCCCNC(=N)N/N=C/c1c[nH]c2ccc(OC)cc12 [TEGASEROD]		5.60			> 90		pKi [10]: > 7.00; Activity (Rattus norvegicus): 2.43 mg/kg; pKi [11]: > 7.00; pKi [12]: > 8.70; Activity [13]: Toxic; pKi [14]: > 7.00; pKi [15]: > 7.00
COC(=O)N(C)CC(O)CN1CCC(CNC(=O)c2cccc3nc(C(C)C)[nH]c23)CC1 (stereo not given)		4.30	8.40	2	79	8.70	
CS(=O)(=O)N1CCN(CC(O)CN2CCC(NC(=O)c3cccc4[nH]cnc34)CC2)CC1 (stereo not given)	7	4.20	6.60			6.20	
CC(=O)N1CCN(CCN2CCC(CNC(=O)c3cccc4[nH]c(C(C)C)nc34)CC2)CC1	76						
CC(=O)N1CCN(CCN2CCC(CNC(=O)c3cccc4nc(C(C)C)[nH]c34)CC2)CC1		4.40	8.30		> 90	8.50	
CC(C)(C)c1nc2c(C(=O)NCC3CCN(CC(O)CN4CCN(S(C)(=O)=O)CC4)CC3)cccc2[nH]1 (stereo not given)	94						
COC(=O)N(C)CC(O)CN1CCC(CNC(=O)c2cccc3[nH]c(C(C)C)nc23)CC1 (stereo not given)	64						
CC(C)c1nc2c(C(=O)NCC3CCN(CCN4CCN(S(C)(=O)=O)CC4)CC3)cccc2[nH]1	64	4.00	9.10	4	> 90	9.10	
CS(=O)(=O)N1CCN(CC(O)CN2CCC(CNC(=O)c3cccc4[nH]cnc34)CC2)CC1 (stereo not given)	6						

More lines, main results first:

Intrinsic activity [1] [%]	pKi [2]	pKi [3]	Papp [4] [×10⁻⁶ cm/s]	half-life [5] [min]	pEC50 [6]	SMILES	also measured
59						CC(F)(F)c1nc2c(C(=O)NCC3CCN(CC(O)CN4CCN(S(C)(=O)=O)CC4)CC3)cccc2[nH]1 (stereo not given)	
61	4.10	9.30	0.2	> 90	9.20	CC(C)c1nc2c(C(=O)NCC3CCN(CC(O)CN4CCN(S(C)(=O)=O)CC4)CC3)cccc2[nH]1 (stereo not given)	inhibition at 3 µM (hERG (KCNH2)): 5%
71	5.70			47		COc1cc(N)c(Cl)cc1C(=O)NC1CCN(CCCOc2ccc(F)cc2)CC1OC (racemic) [CISAPRIDE]	Activity (Rattus norvegicus): 2.66 mg/kg; pKi [7]: 6.10; pKi [8]: 6.00; pKi [9]: 5.70
	4.20	8.40		> 90	8.80	CC(=O)N(C)CC(O)CN1CCC(CNC(=O)c2cccc3nc(C(C)C)[nH]c23)CC1 (stereo not given)	
87	4.00	9.00	6	> 90	8.80	CC(=O)N1CCC(CN2CCC(CNC(=O)c3cccc4[nH]c(C(C)C)nc34)CC2)CC1	inhibition at 3 µM (hERG (KCNH2)): 22%
63	4.00	9.30	5	88	9.00	CC(C)c1nc2c(C(=O)NCC3CCN(CC4CCN(S(C)(=O)=O)CC4)CC3)cccc2[nH]1	inhibition at 3 µM (hERG (KCNH2)): 8%
41	4.80	8.90			8.80	CS(=O)(=O)N1CCN(CC(O)CN2CCC(CNC(=O)c3cccc4[nH]c(-c5ccccc5)nc34)CC2)CC1 (stereo not given)	
0	5.90	9.50				CC(C)c1nc2c(C(=O)NCC3CCN(CC(O)CN4CCN(S(C)(=O)=O)CC4)CC3)cc(Cl)cc2[nH]1 (stereo not given)	
64						CC(=O)N(C)CC(O)CN1CCC(CNC(=O)c2cccc3[nH]c(C(C)C)nc23)CC1 (stereo not given)	
